In ChEMBL document CHEMBL1143645, “Structure-activity relationship study of novel necroptosis inhibitors” (Bioorg Med Chem Lett, 2005):

Legend:
Jurkat = experiment: Effective concentration required for inhibition of necroptosis in FADD deficient Jurkat T cells treated with TNF-alpha; format: functional, cell-based; settings: Homo sapiens
How it was run: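 FADD-deficient human Jurkat T cells given human TNFα 10 ng/mL plus rising concentrations of inhibitor for 24 h. Viability read by luminescent ATP-based assay and corrected for nonspecific toxicity. EC50 from nonlinear regression of sigmoid variable-slope dose–response curves, log inhibitor concentration versus viability.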

[1] = Area under curve concentration in male mouse after 8 hours of intravenous administration; format: ADME; set-up: time < 8 hr, route intravenous; settings: in vivo
How it was run: (§1)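 CD-1 mice of each sex given a single intravenous dose of 1 mg/kg. Vehicle was 10% propylene glycol in normal saline, dosing solution 0.16 mg/mL. Plasma pharmacokinetics followed over 8 h to give AUC, Cmax, half-life, Vss and clearance.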

[2] = Brain concentration in male mouse after 30 min intravenous administration; format: ADME
How it was run: (§2)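 Male CD-1 mice dosed intravenously at 1 mg/kg in 10% propylene glycol/normal saline (0.16 mg/mL). Brain and plasma concentrations measured at set post-injection times, and brain-to-plasma ratio calculated.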

[3] = Area under curve concentration in female mouse after 8 hours of intravenous administration; format: ADME; set-up: time < 8 hr, route intravenous; settings: in vivo; how it was run: as §1
[4] = Maximum concentration in female mouse upon intravenous administration; format: ADME, organism-based; set-up: route intravenous; settings: in vivo; how it was run: as §1
[5] = Plasma concentration in male mouse after 30 min intravenous administration; format: ADME; how it was run: as §2
[6] = Clearance value in female mouse upon intravenous administration; format: ADME, organism-based; settings: in vivo, read-out: CLs; how it was run: as §1
[7] = Volume of distribution at steady state was determined in male mouse upon intravenous administration; format: ADME, organism-based; settings: in vivo; how it was run: as §1
[8] = Plasma concentration in male mouse after 180 min intravenous administration; format: ADME; how it was run: as §2
[9] = Clearance value in male mouse upon intravenous administration; format: ADME, organism-based; settings: in vivo, read-out: CLs; how it was run: as §1
[10] = Maximum concentration in male mouse upon intravenous administration; format: ADME, organism-based; set-up: route intravenous; settings: in vivo; how it was run: as §1
[11] = Ratio between concentration in brain to that of plasma was determined n male mouse after 30 min intravenous administration; format: ADME; how it was run: as §2

Work on `CN1C(=O)C(Cc2c[nH]c3cc(Cl)ccc23)NC1=S` (stereo unspecified) yielded an EC50 (Jurkat) of over 10000 nM.

For `CN1C(=O)NC(Cc2cn(C)c3c(Cl)cccc23)C1=O` (stereo unspecified), the EC50 (Jurkat) was 3800 nM.

Work on `CN1C(=O)C(Cc2cn(C)c3c(Cl)cccc23)NC1=S` (stereo unspecified) yielded an EC50 (Jurkat) of over 10000 nM.

With `CN1C(=O)NC(Cc2c[nH]c3ccccc23)C1=O` (stereo unspecified) the EC50 (Jurkat) was 1300 nM.

In the case of `Cc1cccc2c(CC3NC(=O)N(C)C3=O)c[nH]c12` (stereo unspecified), the EC50 (Jurkat) is reported as 330 nM.

Molecule `CN1C(=O)C(Cc2c[nH]c3c(Cl)cccc23)N(C)C1=O` (stereo unspecified) has an EC50 (Jurkat) of over 10000 nM.

Molecule `CCCCN1C(=O)NC(Cc2c[nH]c3c(Cl)cccc23)C1=O` (stereo unspecified) has an EC50 (Jurkat) of 850 nM.

For `CN1CC(Cc2c[nH]c3c(Cl)cccc23)NC1=O` (stereo unspecified), the EC50 (Jurkat) was over 10000 nM.

Molecule `CN1C(=O)OC(Cc2c[nH]c3c(Cl)cccc23)C1=O` (stereo unspecified) has an EC50 (Jurkat) of 380 nM.

In the case of `COc1cccc2c(CC3NC(=O)N(C)C3=O)c[nH]c12` (stereo unspecified), the EC50 (Jurkat) is reported as 710 nM.

Molecule `CN1C(=O)NC(Cc2c[nH]c3c(OCc4ccccc4)cccc23)C1=O` (stereo unspecified) has an EC50 (Jurkat) of over 10000 nM.

With `CN1C(=O)NC(Cc2c[nH]c3cc(Cl)ccc23)C1=O` (stereo unspecified) the EC50 (Jurkat) was 5700 nM.

Work on `COc1ccc2[nH]cc(CC3NC(=O)N(C)C3=O)c2c1` (stereo unspecified) yielded an EC50 (Jurkat) of over 10000 nM.

With `O=C1NC(=O)C(Cc2c[nH]c3ccccc23)N1` (stereo unspecified) the EC50 (Jurkat) was over 10000 nM.

`CN1C(=O)C(Cc2c[nH]c3c(Br)cccc23)NC1=S` (stereo unspecified) showed an EC50 (Jurkat) of 160 nM.

Molecule `CN1C(=O)N[C@@H](Cc2c[nH]c3c(Cl)cccc23)C1=O` has an EC50 (Jurkat) of 230 nM.

`CN1C(=O)C(Cc2cn(C)c3ccccc23)NC1=S` (stereo unspecified) gave an EC50 (Jurkat) of over 10000 nM.

For `O=C1NC(=S)NC1Cc1c[nH]c2ccccc12` (stereo unspecified), the EC50 (Jurkat) was over 10000 nM.

`CN1C(=O)C(Cc2csc3ccccc23)NC1=S` (stereo unspecified) gave an EC50 (Jurkat) of 4800 nM.

Work on `CCN1C(=O)N[C@@H](Cc2c[nH]c3c(Cl)cccc23)C1=O` yielded an EC50 (Jurkat) of 180 nM.

Work on `CN1C(=O)C(Cc2c[nH]c3c(F)cccc23)NC1=S` (stereo unspecified) yielded an EC50 (Jurkat) of 260 nM.

Molecule `CN1C(=O)N[C@H](Cc2c[nH]c3c(Cl)cccc23)C1=O` has an EC50 (Jurkat) of 50 nM.

Work on `O=C1NC(Cc2c[nH]c3c(Cl)cccc23)CO1` (stereo unspecified) yielded an EC50 (Jurkat) of over 10000 nM.

Work on `CC(C)N1C(=O)NC(Cc2c[nH]c3c(Cl)cccc23)C1=O` (stereo unspecified) yielded an EC50 (Jurkat) of over 10000 nM.

In the case of `CN1C(=O)NC(Cc2c[nH]c3cccc(Cl)c23)C1=O` (stereo unspecified), the EC50 (Jurkat) is reported as 9200 nM.

`CN1C(=O)NC(Cc2c[nH]c3c(Cl)cc(Cl)cc23)C1=O` (stereo unspecified) showed an EC50 (Jurkat) of over 10000 nM.

Molecule `CN1C(=O)NC(Cc2c[nH]c3c(Cl)cccc23)C1=O` (stereo unspecified) has an AUC at 8 h [1] of 274 ng·h/mL, a concentration at 0.5 h [2] of 740 nM and an AUC at 8 h [3] of 165 ng·h/mL. For the same molecule, the Cmax [4] was 573 ng/mL, the EC50 (Jurkat) was 210 nM and the concentration at 0.5 h [5] was 310 nM. For the same molecule, the clearance [6] was 100 mL/min/kg, the Vss [7] was 2.5 L/kg and the Vd ([7]; male, read-out: Vss) was 2.5 L/kg. It also gave a concentration at 3 h [8] of 3 nM, a clearance [9] of 61 mL/min/kg and a Cmax [10] of 873 ng/mL. It also gave a Kp at 0.5 h [11] of 2.4.

`CN1C(=O)NC(Cc2csc3ccccc23)C1=O` (stereo unspecified) showed an EC50 (Jurkat) of 5600 nM.

With `CN1C(=O)C(Cc2c[nH]c3c(Cl)cccc23)NC1=S` (stereo unspecified) the EC50 (Jurkat) was 180 nM.

In the case of `CCCCOc1cccc2c(CC3NC(=O)N(C)C3=O)c[nH]c12` (stereo unspecified), the EC50 (Jurkat) is reported as 270 nM.

Molecule `CN1C(=O)NC(Cc2c[nH]c3c(F)cccc23)C1=O` (stereo unspecified) has an EC50 (Jurkat) of 590 nM.

Work on `Cc1[nH]c2ccccc2c1CC1NC(=O)N(C)C1=O` (stereo unspecified) yielded an EC50 (Jurkat) of over 10000 nM.

`COc1cccc2c(CC3NC(=S)N(C)C3=O)c[nH]c12` (stereo unspecified) gave an EC50 (Jurkat) of 630 nM.

`CN1C(=O)C(Cc2c[nH]c3ccccc23)NC1=S` (stereo unspecified) [NECROSTATIN] gave an EC50 (Jurkat) of 490 nM.
